Experimental data published in ChEMBL document CHEMBL1140035, “4"-Benzoylureido-TSAO derivatives as potent and selective non-nucleoside HCMV inhibitors. Structure-activity relationship and mechanism of antiviral action” (J Med Chem, 2008).
In brackets after ≈: the same amount, converted by molar mass. Activity calls are given as the source filed them. The calls are words filed in the database; no cut-off is given here.

Assays:
[1] = target: T1, DNA polymerase (Human herpesvirus 5) (UniProt A6BMM6); experiment: Inhibition of HCMV UL54-encoded DNA polymerase at 5 to 7.5 uM after 60 mins; conditions: Human betaherpesvirus 5
T1 sequence (whole entry): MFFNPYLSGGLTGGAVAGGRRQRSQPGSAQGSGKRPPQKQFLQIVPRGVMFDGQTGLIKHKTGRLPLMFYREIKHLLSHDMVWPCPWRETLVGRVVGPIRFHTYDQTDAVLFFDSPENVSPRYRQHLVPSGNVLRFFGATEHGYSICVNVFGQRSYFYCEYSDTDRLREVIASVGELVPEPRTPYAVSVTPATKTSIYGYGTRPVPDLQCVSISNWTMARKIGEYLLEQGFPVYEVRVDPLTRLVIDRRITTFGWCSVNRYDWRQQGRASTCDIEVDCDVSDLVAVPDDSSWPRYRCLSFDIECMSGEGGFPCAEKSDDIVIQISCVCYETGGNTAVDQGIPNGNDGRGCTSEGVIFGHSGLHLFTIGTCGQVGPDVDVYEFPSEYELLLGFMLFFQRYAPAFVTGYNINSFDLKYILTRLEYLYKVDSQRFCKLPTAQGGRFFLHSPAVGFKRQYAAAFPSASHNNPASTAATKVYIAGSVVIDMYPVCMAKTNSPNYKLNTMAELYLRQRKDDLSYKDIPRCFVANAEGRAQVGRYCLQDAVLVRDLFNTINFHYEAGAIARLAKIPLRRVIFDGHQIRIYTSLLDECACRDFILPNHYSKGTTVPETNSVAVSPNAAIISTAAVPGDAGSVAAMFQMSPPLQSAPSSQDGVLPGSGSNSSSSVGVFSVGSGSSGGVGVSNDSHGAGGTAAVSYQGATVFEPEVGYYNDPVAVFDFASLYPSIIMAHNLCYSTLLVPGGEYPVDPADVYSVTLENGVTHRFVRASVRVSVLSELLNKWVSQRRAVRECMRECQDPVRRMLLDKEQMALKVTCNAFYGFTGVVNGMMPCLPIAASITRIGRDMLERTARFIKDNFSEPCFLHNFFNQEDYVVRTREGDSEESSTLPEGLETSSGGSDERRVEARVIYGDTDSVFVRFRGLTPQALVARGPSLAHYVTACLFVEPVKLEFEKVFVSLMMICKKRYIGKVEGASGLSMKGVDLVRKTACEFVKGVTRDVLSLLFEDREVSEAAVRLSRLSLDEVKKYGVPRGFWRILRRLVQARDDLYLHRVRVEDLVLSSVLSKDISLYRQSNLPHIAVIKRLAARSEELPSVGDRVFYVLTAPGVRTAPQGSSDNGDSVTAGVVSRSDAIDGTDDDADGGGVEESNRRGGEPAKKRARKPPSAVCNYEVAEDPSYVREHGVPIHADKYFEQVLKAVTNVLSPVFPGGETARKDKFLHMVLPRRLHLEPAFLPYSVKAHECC

[2] = test system: Human betaherpesvirus 5; experiment: Antiviral activity against ganciclovir-resistant HCMV with DNA polymerase mutant in HEL cells assessed as reduction of virus-induced cytopathogenicity; type: functional, organism-based; conditions: Human betaherpesvirus 5, HEL
Procedure, shortened: (§1)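 Resistant mutants raised in vitro by serial passage of HCMV AD-169 under rising drug concentrations. Confluent HEL fibroblasts infected at 100 PFU/well for 2 h, then the inoculum was removed. Cells were kept with serial compound concentrations in duplicate for 7 days at 37 °C. After ethanol fixation, cytopathicity was scored microscopically. EC50 is the concentration halving virus-induced cytopathicity.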

[3] = test system: Human betaherpesvirus 5; experiment: Antiviral activity against (S)-3-hydroxy-2-phosphonomethoxypropyl cytosine-resistant HCMV with DNA polymerase mutant in HEL cells assessed as reduction of virus-induced cytopathogenicity; type: functional, organism-based; conditions: Human betaherpesvirus 5, HEL; procedure, shortened: as §1
[4] = test system: Human betaherpesvirus 5; experiment: Antiviral activity against (S)-3-hydroxy-2-phosphonomethoxypropyl adenine-resistant HCMV with DNA polymerase mutant in HEL cells assessed as reduction of virus-induced cytopathogenicity; type: functional, organism-based; conditions: Human betaherpesvirus 5, HEL; procedure, shortened: as §1
[5] = test system: Human betaherpesvirus 5; experiment: Antiviral activity against foscarnet-resistant HCMV with DNA polymerase mutant in HEL cells assessed as reduction of virus-induced cytopathogenicity; type: functional, organism-based; conditions: Human betaherpesvirus 5, HEL; procedure, shortened: as §1
[6] = test system: Human betaherpesvirus 5; experiment: Antiviral activity against acyclovir-resistant HCMV with DNA polymerase mutant in HEL cells assessed as reduction of virus-induced cytopathogenicity; type: functional, organism-based; conditions: Human betaherpesvirus 5, HEL; procedure, shortened: as §1
[7] = test system: Human betaherpesvirus 5; experiment: Antiviral activity against HCMV 6 with […] mutation in HEL cells assessed as reduction of virus-induced cytopathogenicity; type: functional, organism-based; conditions: Human betaherpesvirus 5, HEL
Procedure, shortened: (§2)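 Drug-resistant HCMV clinical isolates from immunocompromised patients, carrying UL97 and/or DNA polymerase mutations. Confluent HEL fibroblasts infected at 100 PFU/well for 2 h, then residual virus was removed. Medium with serial compound concentrations added in duplicate for 7 days at 37 °C. After ethanol fixation, cytopathicity was scored microscopically. EC50 is the concentration reducing cytopathicity by 50%.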

[8] = test system: Human betaherpesvirus 5; experiment: Antiviral activity against HCMV 521 with […] and DNA polymerase mutation in HEL cells assessed as reduction of virus-induced cytopathogenicity; type: functional, organism-based; conditions: Human betaherpesvirus 5, HEL; procedure, shortened: as §2
[9] = test system: Human betaherpesvirus 5; experiment: Antiviral activity against HCMV 530 with […] and DNA polymerase mutation in HEL cells assessed as reduction of virus-induced cytopathogenicity; type: functional, organism-based; conditions: Human betaherpesvirus 5, HEL; procedure, shortened: as §2
[10] = test system: Human betaherpesvirus 5; experiment: Antiviral activity against HCMV Davis in HEL cells assessed as reduction of virus-induced cytopathogenicity after 7 days; type: functional, organism-based; conditions: Human betaherpesvirus 5, Davis, 168 h
Procedure, shortened: (§3)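 Confluent HEL fibroblasts were infected with strain AD-169 or Davis at 100 PFU/well. After 2 h, residual virus was removed and medium with serial compound concentrations was added, in duplicate. Plates were held 7 days at 37 °C, fixed with ethanol, and scored microscopically for virus-induced cytopathicity. EC50 is the concentration reducing cytopathicity by 50%.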

[11] = test system: Human betaherpesvirus 5; experiment: Antiviral activity against HCMV AD169 in HEL cells assessed as reduction of virus-induced cytopathogenicity after 7 days; type: functional, organism-based; conditions: Human betaherpesvirus 5, AD169, HEL, 168 h; procedure, shortened: as §3
[12] = Cytotoxicity against HEL cells assessed as alteration in cell morphology after 3 days; type: cell-based; conditions: human
Procedure, shortened: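 Minimum cytotoxic concentration: the lowest compound concentration causing a microscopically detectable alteration of HEL cell morphology.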

[13] = test system: Human betaherpesvirus 5; experiment: Inhibition of immediate early antigen expression in HCMV Davis in HEL cells at 48 hrs post infection by flow cytometry; type: functional, organism-based
Procedure, shortened: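 HEL cells were infected with HCMV Davis, with compound dilutions added at infection and incubation at 37 °C. Cells were acetone-fixed at 4 °C, resuspended in PBS with 5% gelatin, and stained at 37 °C with a mAb against IE proteins 1 and 2. A fluorescein-labelled rabbit anti-mouse IgG was applied for 30 min, cells were fixed in 0.5% formaldehyde and analysed by flow cytometry. Background fluorescence of uninfected cells was subtracted.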

[14] = test system: Human betaherpesvirus 5; experiment: Antiviral activity against HCMV in HEL cells assessed as reduction of virus-induced cytopathogenicity administered at 56 hrs post infection; type: functional, organism-based
Procedure, shortened: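 Time-of-addition: confluent HEL cultures were infected with about 100 PFU/well of HCMV Davis. Compound dilutions were added at 0 h or at later time points post infection, with one plate set per time point. Seven days after infection, plates were ethanol-fixed and Giemsa-stained. Antiviral effect was scored microscopically and EC50 calculated.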

[15] = test system: Murid betaherpesvirus 1; experiment: Antiviral activity against MCMV in mouse C127I cells assessed as reduction of virus-induced cytopathogenicity after 7 days; type: functional, organism-based; conditions: Murid betaherpesvirus 1, C127I, 168 h
Procedure, shortened: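 MCMV Smith strain on confluent C127I cells, run as the HCMV assay: 100 PFU/well for 2 h, inoculum removed, then serial compound concentrations in duplicate for 7 days at 37 °C. Cytopathicity was scored microscopically after ethanol fixation. EC50 is the concentration reducing virus-induced cytopathicity by 50%.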

[16] = test system: Human alphaherpesvirus 3; experiment: Antiviral activity against wild-type VZV in HEL cells after 5 days by plaque reduction assay; type: functional, organism-based; conditions: Human alphaherpesvirus 3, HEL, 120 h
Procedure, shortened: (§4)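 Plaque reduction on confluent HEL monolayers infected with 20 PFU/well of cell-associated VZV. After 2 h, inoculum was replaced by compound dilutions in duplicate, with infected-untreated controls. After 5 days, cells were fixed and Giemsa-stained and plaques counted. EC50 is the concentration reducing plaque formation by 50% versus untreated control.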

[17] = test system: Human alphaherpesvirus 1; experiment: Antiviral activity against HSV1; type: functional, organism-based
[18] = Cytotoxicity against HEL cells assessed as reduction in cell growth after 3 days; type: cell-based; conditions: human
Procedure, shortened: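 HEL cells were seeded at 5 × 10³ cells/well and allowed to proliferate for 24 h. Compound-containing medium was then added at several concentrations for 3 days at 37 °C. Cells were counted with a Coulter counter. CC50, the concentration reducing cell growth by 50% versus untreated controls, was read from plots of cell number (% of control) against concentration.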

[19] = test system: Human alphaherpesvirus 2; experiment: Antiviral activity against HSV2; type: functional, organism-based
[20] = test system: Human alphaherpesvirus 3; experiment: Antiviral activity against thymidine-kinase deficient VZV in HEL cells after 5 days by plaque reduction assay; type: functional, organism-based; conditions: Human alphaherpesvirus 3, HEL, 120 h; procedure, shortened: as §4
[21] = test system: Vaccinia virus; experiment: Antiviral activity against vaccinia virus; type: functional, organism-based; conditions: Orthopoxvirus vaccinia

| Compound | EC50 [2] [µg/mL] | EC50 [3] [µg/mL] | EC50 [4] [µg/mL] | EC50 [5] [µg/mL] | EC50 [6] [µg/mL] | EC50 [7] [µg/mL] | EC50 [8] [µg/mL] | EC50 [9] [µg/mL] | EC50 [10] [nM] | EC50 [11] [nM] | MCC at 72 h [12] [µM] | Activity [14] | EC50 [15] [nM] | EC50 [16] [nM] | Activity [17] | CC50 at 72 h [18] [nM] | Activity [19] | EC50 [20] [nM] | Activity [21] | also measured |
| --- | --- | --- | --- | --- | --- | --- | --- | --- | --- | --- | --- | --- | --- | --- | --- | --- | --- | --- | --- | --- |
| O=C(O)P(=O)(O)O [FOSCARNET] | 17 (≈ 135 µM) | 14 (≈ 111 µM) | 35 (≈ 278 µM) | 135 (≈ 1070 µM) | 37 (≈ 294 µM) | 34 (≈ 270 µM) | 29 (≈ 230 µM) | 31 (≈ 246 µM) | – | – | – | – | – | – | – | – | – | – | – | Activity [1]: Active |
| Cc1cn([C@@H]2O[C@H](CO[Si](C)(C)C(C)(C)C(C)C)[C@@]3(OS(=O)(=O)C=C3NC(=O)NC(=O)c3ccccc3)[C@H]2O[Si](C)(C)C(C)(C)C)c(=O)n(C)c1=O | 0.9 (≈ 1.16 µM) | 1 (≈ 1.28 µM) | 3.1 (≈ 3.98 µM) | 0.78 (≈ 1 µM) | 1.1 (≈ 1.41 µM) | 0.86 (≈ 1.1 µM) | 0.67 (≈ 0.86 µM) | 1.3 (≈ 1.67 µM) | 1400 | 1100 | ≥ 100 | inactive | 660 | 11000 | inactive | > 50000 | inactive | 11000 | inactive | Activity [13]: inactive |
| Cc1cn([C@@H]2O[C@H](CO[Si](C)(C)C(C)(C)C(C)C)[C@@]3(OS(=O)(=O)C=C3NC(=O)NC(=O)c3ccccc3)[C@H]2O[Si](C)(C)C(C)(C)C(C)C)c(=O)n(C)c1=O | 3.3 (≈ 4.09 µM) | 2.6 (≈ 3.22 µM) | 5.6 (≈ 6.94 µM) | 2.7 (≈ 3.35 µM) | 2.7 (≈ 3.35 µM) | 5.5 (≈ 6.81 µM) | 2.9 (≈ 3.59 µM) | 5.7 (≈ 7.06 µM) | 1500 | 1200 | ≥ 100 | inactive | 540 | 11000 | inactive | > 50000 | inactive | 11000 | inactive | – |
